Usually half-life stands for how long it takes for the measured level to halve. The low end stands for rapid decline, the high end for slow decline. By T/C is commonly meant the ratio of treated to control.

Where only a bound is given, the exact number is not on record here.

Series [1] is described as follows: Half-life in 4:6 acetone/ 1.0 M HEPES buffer, pH 7.4, 37 degree celsius. In kind it is ADME. The method in brief: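 Generation of 4 from the 4-hydroxy compounds followed by ³¹P NMR in 4:6 acetone/1.0 M HEPES, pH 7.4, 37 °C; half-time of phosphoramide mustard release recorded.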
Series [2] relates to L1210. In words: In vivo antitumor activity against intraperitoneal murine cyclophosphamide resistant L1210 Leukemia cells at 170 umol/kg. The format is functional, Mus musculus. The method in brief: (§1)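 NCI L1210 protocol. Tumor propagated in DBA/2 mice; tests done in B6D2F1 mice, six per group, given 10⁶ L1210 cells ip. One ip dose of drug suspended in 2% (carboxymethyl)cellulose (or vehicle alone) given 24 h later. Survival followed daily for 30 days. %T/C = 100 × treated/control survival time.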

The test system of series [3] is L1210. In words: In vivo antitumor activity against intraperitoneal murine cyclophosphamide resistant L1210 Leukemia cells at 510 umol/kg. The format is functional, Mus musculus. The procedure, abridged:
as §1

The subject of series [4] is L1210. In words: In vivo antitumor activity against intraperitoneal murine cyclophosphamide resistant L1210 Leukemia cells at 680 umol/kg. The format is functional, Mus musculus. The method in brief: as §1
Series [5] has as its system L1210. In words: In vivo antitumor activity against intraperitoneal murine cyclophosphamide resistant L1210 Leukemia cells at 340 umol/kg. The format is functional, Mus musculus. The procedure, abridged:
as §1

The subject of series [6] is L1210. In words: In vivo antitumor activity against intraperitoneal murine wild type L1210 Leukemia cells at 170 umol/kg. In kind it is functional, Mus musculus. The method in brief: as §1
Series [7] relates to L1210. In words: In vivo antitumor activity against intraperitoneal murine wild type L1210 Leukemia cells at 510 umol/kg. The format is functional, Mus musculus. The method in brief:
as §1

Series [8] has as its system L1210. In words: In vivo antitumor activity against intraperitoneal murine wild type L1210 Leukemia cells at 680 umol/kg. The format is functional, Mus musculus. The method in brief:
as §1

Series [9] relates to L1210. In words: In vivo antitumor activity against intraperitoneal murine wild type L1210 Leukemia cells at 340 umol/kg. The format is functional, Mus musculus. The method in brief: as §1
Series [10] has as its system L1210. In words: In vitro antitumor activity against cyclophosphamide-resistant L1210/CP cells. The format is functional, Mus musculus. The procedure, abridged: (§2)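 Clonogenic assay on L1210 and P388 leukemia cells, wild-type (/O) and cyclophosphamide-resistant (/CP) lines, with 1-h drug exposure. LC99 is the concentration that cuts colony formation to 1% of control. It comes from linear regression of log survival vs concentration, at least three determinations.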

For series [11], the system named is L1210. In words: In vitro antitumor activity against wild-type L1210/0 cells. The format is functional, Mus musculus. The procedure, abridged:
as §2

Series [12] relates to L1210. In words: Resistance factor for LC99 of resistant (L1210/CP) to that of LC99 for wild type (L1210/0). In kind it is functional, Mus musculus. The procedure, abridged: (§3)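 Resistance factor is LC99 in the cyclophosphamide-resistant line divided by LC99 in the matching wild-type line. Each LC99 comes from a clonogenic assay with 1-h drug exposure, by linear regression of log survival vs concentration, at least three determinations.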

The test system of series [13] is P388. In words: In vitro antitumor activity against cyclophosphamide-resistant P388/CP cells. The format is functional, Mus musculus. The method in brief:
as §2

Series [14] has as its system P388. In words: In vitro antitumor activity against wild-type P388/0 cells. The format is functional, Mus musculus. The method in brief:
as §2

The subject of series [15] is P388. In words: Resistance factor for LC99 of resistant (P388/CP) to that of LC99 for wild type (P388/0). In kind it is functional, Mus musculus. The procedure, abridged:
as §3

For `O=[P@]1(N(CCCl)CCCl)N[C@H](OO)C[C@@H](c2ccncc2)O1`, in series [1], the half-life was determined as 1.83 h. The T/C in the series on L1210 [2] was 119%; in the series on L1210 [3], 138%; in the series on L1210 [4], 150%; in the series with L1210 [5], 131%; in the series with L1210 [6], 130%; in the series on L1210 [7] it was 160%. The values for the T/C with L1210 [8] and with L1210 [9] were 190% and 150%, respectively. Also, the LC99 was 57 µM in the series on L1210 [10], 53 µM with L1210 [11], 23 µM with P388 [13] and 44 µM in the series on P388 [14]. Besides, the results for the RF with L1210 [12] and with P388 [15] were 1.1 and 0.5, respectively.

Molecule `O=[P@]1(N(CCCl)CCCl)N[C@H](OO)C[C@@H](c2ccccc2)O1` came in with a half-life in series [1] of 2.17 h. Moreover, the T/C in the series with L1210 [6] was 117%; in the series on L1210 [9], 144%. The LC99 came out at 29 µM in the series with L1210 [10], 9 µM with L1210 [11], 15 µM with P388 [13] and 6 µM in the series with P388 [14]. Besides, the RF with L1210 [12] is reported as 3.2; in the series on P388 [15], 2.5.

On to `O=[P@]1(N(CCCl)CCCl)N[C@H](OO)C[C@@H](c2cccnc2)O1`, for which the half-life in [1] was determined as 1.75 h. For the same molecule, the LC99 in the series on L1210 [10] turned out to be 56 µM; in the series with L1210 [11], 36 µM; in the series on P388 [13], 34 µM; in the series with P388 [14] it was 33 µM. Moreover, the RF with L1210 [12] is reported as 1.6; in the series with P388 [15], 1.

With `C[C@@H]1C[C@@H](OO)N[P@](=O)(N(CCCl)CCCl)O1`, the half-life in series [1] was > 8.33 h. The molecule further showed a T/C in the series with L1210 [9] of 138%. The LC99 in the series on L1210 [10] was found to be 180 µM; in the series with L1210 [11] it was 39 µM; with P388 [13], 69 µM; in the series on P388 [14], 26 µM. The RF with L1210 [12] is listed as 4.6; in the series with P388 [15] it was 2.7.

For the molecule `O=[P@]1(N(CCCl)CCCl)N[C@H](OO)C[C@@H](CCc2ccccc2)O1`, the half-life in [1] is > 8.33 h. In addition, the T/C with L1210 [9] was 106%. Further, the LC99 in the series with L1210 [10] stood at 9 µM; in the series on L1210 [11], 13 µM; with P388 [13], 5 µM; in the series with P388 [14], 10 µM. The RF is 0.7 with L1210 [12] and 0.5 with P388 [15].

`O=[P@]1(N(CCCl)CCCl)N[C@H](OO)C[C@@H](c2ccc(F)cc2)O1` gave a half-life in series [1] of 3.42 h. In addition, the T/C worked out at 188% with L1210 [7] and 163% with L1210 [9]. The LC99 with L1210 [10] was determined as 8 µM; with L1210 [11], 7 µM; in the series with P388 [13], 5 µM; with P388 [14], 6 µM. Besides, the RF in the series on L1210 [12] and in the series with P388 [15] was 1.2 throughout.

Take `O=[P@@]1(N(CCCl)CCCl)N[C@H](OO)C[C@@H](c2ccccc2)O1`: the half-life in [1] amounted to 1.53 h. For the same molecule, the LC99 with L1210 [10] stood at 26 µM; in the series on L1210 [11], 20 µM; in the series with P388 [13], 21 µM; in the series with P388 [14] it was 16 µM. Also, the RF with L1210 [12] and in the series with P388 [15] was 1.3 in each case.

Turning to `CC(C)[C@@H]1C[C@@H](OO)N[P@](=O)(N(CCCl)CCCl)O1`, the half-life in [1] was > 8.33 h. For the same molecule, the LC99 in the series with L1210 [10] came out at 86 µM; in the series with L1210 [11], 110 µM; in the series on P388 [14], 61 µM. The RF with L1210 [12] was determined as 1; in the series with P388 [15], 0.7.

`Cc1ccc([C@@H]2C[C@@H](OO)N[P@](=O)(N(CCCl)CCCl)O2)cc1` showed a half-life in [1] of 4 h. Moreover, the T/C stood at 175% with L1210 [7], 175% in the series on L1210 [8] and 150% with L1210 [9]. Besides, the LC99 in the series on L1210 [10] amounted to 6 µM; in the series on L1210 [11] it was 5 µM; with P388 [13], 3 µM; in the series on P388 [14], 3 µM. Also, the values for the RF in the series with L1210 [12] and with P388 [15] were 1.2 and 1, respectively.

In [1], `O=[N+]([O-])c1ccc([C@@H]2C[C@@H](OO)N[P@](=O)(N(CCCl)CCCl)O2)cc1` registered a half-life of 3.17 h. The T/C in the series with L1210 [7] amounted to 185%; in the series with L1210 [8], 205%; with L1210 [9], 163%. For the same molecule, the LC99 with L1210 [10] was determined as 8 µM; in the series on L1210 [11], 8 µM; with P388 [13] it was 3 µM; with P388 [14], 7 µM. Further, the RF in the series on L1210 [12] was found to be 1; in the series on P388 [15], 0.4.

For `O=P1(N(CCCl)CCCl)NCCCO1` (stereo not given) [CYCLOPHOSPHAMIDE ANHYDROUS], the T/C came to 105% with L1210 [2]; 110% in the series with L1210 [3]; 95% in the series with L1210 [5]; 150% in the series with L1210 [6]; 208% in the series on L1210 [7].

The molecule `O=P1(N(CCCl)CCCl)NC(OO)CCO1` (stereo not given) [PERFOSFAMIDE] returned a half-life in series [1] of 0.25 h. In addition, the T/C in the series with L1210 [2] was 115%; in the series with L1210 [5] it was 110%; in the series on L1210 [6], 140%; with L1210 [9], 171%. The LC99 in the series on L1210 [10] stood at 140 µM; in the series on L1210 [11], 8 µM; with P388 [13], 60 µM; with P388 [14] it was 6 µM. In addition, the RF in the series with L1210 [12] was determined as 17; in the series with P388 [15] it was 10.

Values taken from ChEMBL document CHEMBL1125770, “Synthesis and antitumor properties of activated cyclophosphamide analogues” (J Med Chem, 1991).
